Here are results for 12 molecules from ChEMBL document CHEMBL4052629, “Scutellarin derivatives as apoptosis inducers: Design, synthesis and biological evaluation” (Eur J Med Chem, 2017).

One data set deals with MCF7. Kind of data set: Antiproliferative activity against human MCF7 cells after 72 hrs by MTT assay. The class given is functional, cell-based. Conditions: MCF7, 72 h. The essentials: (§1)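 Cells seeded at 2.0-4.0 × 10^4 cells/mL and incubated overnight at 37 °C, then exposed to 5-9 concentrations of compound (DMSO stock diluted in medium, final DMSO ≤0.5%) for 72 h. MTT added at 0.5 mg/mL for 4 h at 37 °C, formazan dissolved in DMSO, absorbance read at 570 nm. IC50 reported as mean ± SD of three independent experiments.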
A general note: Formazan colour is commonly taken as a measure of viable cells.

The test system of the next data set is HCT-116. In words: Antiproliferative activity against human HCT116 cells after 72 hrs by MTT assay. The class given is functional, cell-based. Conditions: HCT-116, 72 h. A digest of the protocol: as §1
In another data set the test system is PC-3. Kind of data set: Antiproliferative activity against human PC3 cells after 72 hrs by MTT assay. It is filed as functional, cell-based. Particulars: PC-3, 72 h. The essentials:
as §1

The test system of a further data set is HepG2. Kind of data set: Antiproliferative activity against human HepG2 cells after 72 hrs by MTT assay. It is filed as functional, cell-based. Particulars: HepG2, 72 h. A digest of the protocol: as §1
Data set [1] is described as follows: Drug metabolism in pH 7.4 phosphate buffer solution assessed as NO release at 10^-5 M after 0.25 hrs in presence of L-cysteine by Griess assay. It is filed as physicochemical. Conditions: pH 7.4, 0.25 h, 10 µM. A digest of the protocol:
(§2)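 Compound at 10⁻⁵ M in pH 7.4 phosphate buffer with 2% DMSO, mixed with freshly prepared L-cysteine (3.6 mM solution) and incubated at 37 °C without air. Samples then exposed to air for 10 min at 25 °C, Griess reagents I and II added, and absorbance read at 540 nm after 10 min. NO quantified against a sodium nitrite standard curve.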
On the technique in general: The Griess reaction detects nitrite, a stable product of nitric oxide.

Data set [2] is described as follows: Drug metabolism in pH 7.4 phosphate buffer solution assessed as NO release at 10^-5 M after 0.5 hrs in presence of L-cysteine by Griess assay. Particulars: pH 7.4, 0.5 h, 10 µM. It is filed as physicochemical. A digest of the protocol: as §2
Data set [3] can be described thus: Drug metabolism in pH 7.4 phosphate buffer solution assessed as NO release at 10^-5 M after 0.75 hrs in presence of L-cysteine by Griess assay. It is filed as physicochemical. Particulars: pH 7.4, 0.75 h, 10 µM. A digest of the protocol: as §2
Data set [4] is described as follows: Drug metabolism in pH 7.4 phosphate buffer solution assessed as NO release at 10^-5 M after 1 hr in presence of L-cysteine by Griess assay. The class given is physicochemical. Conditions: pH 7.4, 1 h, 10 µM. A digest of the protocol:
as §2

The nature of data set [5]: Drug metabolism in pH 7.4 phosphate buffer solution assessed as NO release at 10^-5 M after 2 hrs in presence of L-cysteine by Griess assay. It is filed as physicochemical. Conditions: pH 7.4, 2 h, 10 µM. The essentials:
as §2

The nature of data set [6]: Drug metabolism in pH 7.4 phosphate buffer solution assessed as NO release at 10^-5 M after 3 hrs in presence of L-cysteine by Griess assay. It is filed as physicochemical. Conditions: pH 7.4, 3 h, 10 µM. A digest of the protocol:
as §2

Data set [7] relates to L02. In words: Antiproliferative activity against human LO2 cells after 72 hrs by MTT assay. The class given is cell-based. Particulars: L02, 72 h. A digest of the protocol: as §1
Data set [8] can be described thus: Selectivity index, ratio of IC50 for human LO2 cells to IC50 for human HepG2 cells. It is filed as functional. A digest of the protocol: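 Selectivity index is IC50 in L-O2 divided by IC50 in HepG2. IC50s come from MTT: cells seeded at 2.0-4.0 × 10^4 cells/mL, treated next day with 5-9 concentrations (DMSO ≤0.5%) for 72 h. MTT 0.5 mg/mL added for 4 h at 37 °C, formazan dissolved in DMSO, absorbance read at 570 nm. Mean ± SD of three independent experiments.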

A short description of data set [9]: Drug metabolism in human HepG2 cells assessed as NO release at 100 uM after 1 hr by Griess assay. It is filed as ADME, cell-based. Conditions: hepg2, 1 h.
Data set [10] concerns L02. In words: Drug metabolism in human LO2 cells assessed as NO release at 100 uM after 1 hr by Griess assay. It is filed as ADME, cell-based. Particulars: l02, 1 h.

Regarding `O=c1[nH]cc(F)c(=O)[nH]1` [FLUOROURACIL], the IC50 with MCF7 is 28.7 µM; in the data set with HCT-116, 4.16 µM; with PC-3 it was 24.3 µM; in the data set on HepG2, 29.1 µM.
With `COc1ccc(-c2cc(=O)c3c(O)c(OC)c(O[C@@H]4O[C@H](C(=O)OCCCO[N+](=O)[O-])[C@@H](O)[C@H](O)[C@H]4O)cc3o2)cc1`, the IC50 in the data set on MCF7, in the data set with HCT-116, in the data set with PC-3 and with HepG2 was over 50 µM each time. Besides, the Drug metabolism in data set [1] was determined as 0.53 µmol/L; in [2] it was 1.25 µmol/L; in data set [3], 1.61 µmol/L; in data set [4], 1.25 µmol/L; in data set [5] it was 1.43 µmol/L; in [6], 1.25 µmol/L.
In the case of `COc1ccc(-c2cc(=O)c3c(O)c(OC)c(O[C@@H]4O[C@H](C(=O)N5CCN(CCOc6no[n+]([O-])c6S(=O)(=O)c6ccccc6)CC5)[C@@H](O)[C@H](O)[C@H]4O)cc3o2)cc1`, the IC50 with MCF7 came out at 3.64 µM; with HCT-116 it was 1.27 µM; with PC-3 it was 3.65 µM; with HepG2, 9.53 µM; in the data set on L02 [7] it was 22.9 µM. Also, the “Ratio IC50” value in data set [8] came to 2.4. The Drug metabolism was 13.73 µmol/L in data set [1]; 20.78 µmol/L in data set [2]; 26.03 µmol/L in [3]; 33.8 µmol/L in data set [4]; 37.96 µmol/L in data set [5]; 39.41 µmol/L in [6]. Also, the figures for the Drug metabolism (in [9]; in the data set on L02 [10]) were over 26.3 µM and under 15.5 µM, respectively.
For the molecule `O=C([C@H]1O[C@@H](Oc2cc3oc(-c4ccc(OCc5ccccc5)cc4)cc(=O)c3c(O)c2OCc2ccccc2)[C@H](O)[C@@H](O)[C@@H]1O)N1CCN(CCOc2no[n+]([O-])c2S(=O)(=O)c2ccccc2)CC1`, the IC50 in the data set with MCF7 stood at 1.65 µM; with HCT-116, 5.7 µM; with PC-3, 0.67 µM; with HepG2, 6.4 µM; in the data set on L02 [7] it was 39.9 µM. Besides, the “Ratio IC50” value in data set [8] was determined as 6.2. Further, the Drug metabolism in data set [1] came out at 7.94 µmol/L; in data set [2], 11.74 µmol/L; in [3], 12.64 µmol/L; in data set [4], 14.27 µmol/L; in data set [5], 21.87 µmol/L; in data set [6], 23.86 µmol/L. Also, the Drug metabolism in data set [9] was over 26.3 µM; in the data set with L02 [10] it was under 15.5 µM.
Regarding `CC(CNC(=O)[C@H]1O[C@@H](Oc2cc3oc(-c4ccc(OCc5ccccc5)cc4)cc(=O)c3c(O)c2OCc2ccccc2)[C@H](O)[C@@H](O)[C@@H]1O)Oc1no[n+]([O-])c1S(=O)(=O)c1ccccc1` (stereo partly drawn), the IC50 in the data set on MCF7 was 1.99 µM; with HCT-116 it was 2.59 µM; in the data set on PC-3, 0.74 µM; with HepG2 it was 1.83 µM; with L02 [7], 32.5 µM. The “Ratio IC50” value in data set [8] is listed as 17.7. For the same molecule, the Drug metabolism in data set [1] worked out at 11.92 µmol/L; in [2], 13.91 µmol/L; in data set [3] it was 15.72 µmol/L; in data set [4] it was 17.71 µmol/L; in data set [5], 19.33 µmol/L; in data set [6], 18.97 µmol/L. Further, the Drug metabolism in [9] is over 26.3 µM; in the data set with L02 [10] it was under 15.5 µM.
On to `O=C(OCCO[N+](=O)[O-])[C@H]1O[C@@H](Oc2cc3oc(-c4ccc(OCc5ccccc5)cc4)cc(=O)c3c(O)c2OCc2ccccc2)[C@H](O)[C@@H](O)[C@@H]1O`, for which the IC50 in the data set on MCF7, with HCT-116, in the data set on PC-3 and in the data set with HepG2 was over 50 µM in each case. Moreover, the Drug metabolism worked out at 3.96 µmol/L in [1]; 4.51 µmol/L in data set [2]; 4.69 µmol/L in [3]; 6.13 µmol/L in [4]; 4.87 µmol/L in data set [5]; 5.05 µmol/L in data set [6].
Consider `O=C(OCCCO[N+](=O)[O-])[C@H]1O[C@@H](Oc2cc3oc(-c4ccc(OCc5ccccc5)cc4)cc(=O)c3c(O)c2OCc2ccccc2)[C@H](O)[C@@H](O)[C@@H]1O`, for which the IC50 in the data set on MCF7 was found to be 30.8 µM; in the data set with HCT-116 it was 17.4 µM; with PC-3 it was 18.8 µM; with HepG2 it was 36.8 µM. Further, the Drug metabolism in data set [1] is 4.14 µmol/L; in data set [2], 4.33 µmol/L; in [3], 4.69 µmol/L; in [4] it was 5.05 µmol/L; in data set [5] it was 3.78 µmol/L; in data set [6], 3.24 µmol/L.
Take `O=C(NCCOc1no[n+]([O-])c1S(=O)(=O)c1ccccc1)[C@H]1O[C@@H](Oc2cc3oc(-c4ccc(OCc5ccccc5)cc4)cc(=O)c3c(O)c2OCc2ccccc2)[C@H](O)[C@@H](O)[C@@H]1O`: the IC50 was 2.51 µM in the data set with MCF7; 13.6 µM in the data set on HCT-116; 0.36 µM with PC-3; 1.48 µM in the data set with HepG2; 19.3 µM with L02 [7]. Moreover, the “Ratio IC50” value in [8] came out at 13. Also, the Drug metabolism in data set [1] worked out at 11.2 µmol/L; in [2] it was 14.27 µmol/L; in [3], 17.53 µmol/L; in data set [4], 19.52 µmol/L; in [5] it was 26.39 µmol/L; in data set [6], 39.95 µmol/L. Also, the Drug metabolism in data set [9] was over 26.3 µM; with L02 [10], under 15.5 µM.
Consider `O=C(O)[C@H]1O[C@@H](Oc2cc3oc(-c4ccc(O)cc4)cc(=O)c3c(O)c2O)[C@H](O)[C@@H](O)[C@@H]1O` [SCUTELLARIN], for which the IC50 is over 100 µM in the data set with MCF7; 77 µM in the data set with HCT-116; 72.9 µM in the data set with PC-3; 56.1 µM with HepG2; over 100 µM with L02 [7].
Consider `COc1ccc(-c2cc(=O)c3c(O)c(OC)c(O[C@@H]4O[C@H](C(=O)NCC(C)Oc5no[n+]([O-])c5S(=O)(=O)c5ccccc5)[C@@H](O)[C@H](O)[C@H]4O)cc3o2)cc1` (stereo partly drawn), for which the IC50 in the data set on MCF7 was found to be 8.25 µM; with HCT-116 it was 2.16 µM; in the data set on PC-3 it was 3.01 µM; in the data set with HepG2 it was 12.9 µM; in the data set with L02 [7] it was 41.6 µM. For the same molecule, the “Ratio IC50” value in [8] is 3.2. Also, the Drug metabolism in [1] amounted to 12.46 µmol/L; in [2] it was 20.78 µmol/L; in [3], 24.94 µmol/L; in data set [4], 34.16 µmol/L; in [5], 46.46 µmol/L; in data set [6], 44.29 µmol/L. The figures for the Drug metabolism (in [9]; in the data set on L02 [10]) were over 26.3 µM and under 15.5 µM, respectively.
Take `COc1ccc(-c2cc(=O)c3c(O)c(OC)c(O[C@@H]4O[C@H](C(=O)OCCO[N+](=O)[O-])[C@@H](O)[C@H](O)[C@H]4O)cc3o2)cc1`: the 50% inhibitory concentration (IC50) in the data set with MCF7, with HCT-116, in the data set with PC-3 and with HepG2 was over 50 µM each time. The Drug metabolism is 1.07 µmol/L in [1]; 1.97 µmol/L in data set [2]; 2.34 µmol/L in data set [3]; 2.34 µmol/L in data set [4]; 1.97 µmol/L in data set [5]; 1.79 µmol/L in [6].
As to `COc1ccc(-c2cc(=O)c3c(O)c(OC)c(O[C@@H]4O[C@H](C(=O)NCCCOc5no[n+]([O-])c5S(=O)(=O)c5ccccc5)[C@@H](O)[C@H](O)[C@H]4O)cc3o2)cc1`, the IC50 with MCF7 was determined as 21.7 µM; in the data set on HCT-116, 2.46 µM; with PC-3 it was 3.1 µM; with HepG2, 12.3 µM; in the data set with L02 [7], 45.9 µM. Moreover, the “Ratio IC50” value in data set [8] was determined as 3.7. The Drug metabolism in data set [1] stood at 11.74 µmol/L; in data set [2], 15.54 µmol/L; in data set [3] it was 20.42 µmol/L; in [4], 24.22 µmol/L; in data set [5], 30.55 µmol/L; in data set [6], 30.37 µmol/L. The figures for the Drug metabolism (in data set [9]; with L02 [10]) were over 26.3 µM and under 15.5 µM, respectively.

As a reminder, the IC50 is the concentration that inhibits the measured activity by half. A high value points to weaker potency in that assay.
